Source: ChEMBL document CHEMBL1125797, “Synthesis, characterization and myocardial uptake of cationic bis(arene)technetium(I) complexes” (J Med Chem, 1991)

Columns and labels:
Homo sapiens = organism: Homo sapiens; experiment: The compound was tested for the plasma binding in human; assay type: functional
Procedure, shortened: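 Fresh heparinized human plasma (1.0 mL, obtained daily) was spiked with 0.02 mL test solution and incubated about 15 min. Duplicate samples went through saline-equilibrated Sephadex G-25 desalting columns by centrifugation. Eluate and gel were γ-counted for 1 min or to 1% σ error. % bound = net cpm eluate / net cpm (eluate + gel) × 100.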

Rattus norvegicus [1] = organism: Rattus norvegicus; experiment: The compound was tested for the plasma binding in rat; assay type: functional
Procedure, shortened: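 Plasma protein binding was measured in rat plasma samples collected during the rat biodistribution studies, after tail vein injection of the 99mTc complex in saline (~25 μCi/kg).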

[2] = Biodistribution of compound in rat muscle after 5 min of administration; assay type: ADME, organism-based, Muscle tissue; conditions: in vivo
Procedure, shortened: (§1)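 Rats received the 99mTc complex in normal saline (~12.5 μCi/mL) by lateral tail vein injection at ~25 μCi/kg and were killed by cervical dislocation at the stated time. Tissues were washed with saline, blotted, weighed and γ-counted to give percent injected dose/g. Time-course values are averages of male and female rats.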

Rattus norvegicus [3] = experiment: Biodistribution of compound in rat kidney after 5 min of administration; assay type: ADME, organism-based; conditions: in vivo
Procedure, shortened: (§2)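 Female Sprague-Dawley rats (150–200 g) received the 99mTc complex in normal saline (~12.5 μCi/mL) via a lateral tail vein at ~25 μCi/kg. They were killed by cervical dislocation 5 min after injection. Tissues were washed with saline, blotted, weighed and γ-counted, and the read-out was percent injected dose per g tissue.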

Rattus norvegicus [4] = experiment: Biodistribution of compound in rat liver after 5 min of administration; assay type: ADME, organism-based; conditions: in vivo; procedure, shortened: as §2
Rattus norvegicus [5] = experiment: Biodistribution of compound in rat heart after 5 min of administration; assay type: ADME, organism-based; conditions: in vivo; procedure, shortened: as §2
Rattus norvegicus [6] = experiment: Biodistribution of compound in rat blood after 5 min of administration; assay type: ADME, organism-based; conditions: in vivo; procedure, shortened: as §2
Rattus norvegicus [7] = experiment: Biodistribution of compound in rat lung after 5 min of administration; assay type: ADME, organism-based; conditions: in vivo; procedure, shortened: as §1

| Substance | PPB (Homo sapiens) | PPB (Rattus norvegicus [1]) | Dose/g [2] | Dose/g (Rattus norvegicus [3]) | Dose/g (Rattus norvegicus [4]) | Dose/g (Rattus norvegicus [5]) | Dose/g (Rattus norvegicus [6]) | Dose/g (Rattus norvegicus [7]) |
| --- | --- | --- | --- | --- | --- | --- | --- | --- |
| Bis(m-xylene)technetium | 11% | 12% |  |  |  |  |  |  |
| Bis(toluene)technetium |  |  | 0.069% | 3.4% | 2.6% | 0.22% | 0.2% | 0.51% |
